Data reported in article PMC5148661 (ACS infectious diseases, 2016).
Several values for one entry are separate records, joined by “and”; a condition that tells them apart may be missing. Equal entries are not always repeated. Where two headings read alike, the source gives them in different places.

Tests used:
[1] = target: P. berghei DHODH (PbDHODH) (Plasmodium berghei, UniProt A0A509AEH5); test: DHODH inhibition, DCIP-based assay; type: biochemical
physchem = type: physicochemical
CYP2C9 = CYP2C9 (Homo sapiens, UniProt P11712); test: reversible cytochrome P450 inhibition; type: in vitro ADME
Outline: (§1)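 Reversible inhibition of human CYP isoforms tested with isoform-specific probe substrates. Time-dependent (mechanism-based) inhibition was also assessed.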

[2] = pharmacokinetics after IV and oral dosing; type: in vivo, rats
Outline: (§2)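 Single IV and oral doses were given. Mice and rats received about 2 mg/kg IV and 5–50 mg/kg orally, with blood sampled over 30–48 h from 2 mice per time point or 2 rats. Dogs received 1 mg/kg by each route (n=3). Plasma was separated by centrifugation and assayed by LC/MS, and parameters were derived non-compartmentally.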

[3] = pharmacokinetics after IV and oral dosing; type: in vivo, dogs; conditions: dog, plasma, 1 mg/kg
Outline: as §2

P. vivax DHODH = P. vivax DHODH (Plasmodium vivax, UniProt A5K1N1); test: DHODH inhibition, DCIP-based assay; type: biochemical
Rabbit DHODH = Rabbit DHODH (Oryctolagus cuniculus, UniProt G1SWF3); test: DHODH inhibition, DCIP-based assay; type: biochemical
Na_V1.5 channel = Na_V1.5 channel (Homo sapiens, UniProt Q14524); test: Na_V1.5 channel assay; type: cell-based
Outline: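 Channel activity measured by IonWorks automated patch-clamp electrophysiology at a contract lab.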

[4] = test system: P. falciparum 3D7A parasites; test: in vitro kill rate; type: cell-based; conditions: for EC50: Plasmodium falciparum, 3D7, 48 h
[5] = kinetic solubility in pH 6.5 buffer; type: physicochemical; conditions: aqueous buffer pH 6.5, pH 6.5
Rat DHODH = Rat DHODH (Rattus norvegicus, UniProt Q63707); test: DHODH inhibition, DCIP-based assay; type: biochemical
Dog DHODH = Dog DHODH (Canis lupus familiaris, UniProt A0A8I3MWX2); test: DHODH inhibition, DCIP-based assay; type: biochemical
[6] = test system: CYP isoforms (all isoforms tested); test: cytochrome P450 inhibition, other isoforms and time-dependent inhibition; type: in vitro ADME
Outline: as §1

[7] = metabolic stability in liver microsomes; type: in vitro ADME; conditions: mouse
[8] = test system: P. falciparum field isolates; test: ex vivo 48 h schizont maturation assay; type: cell-based; conditions: Plasmodium falciparum, read-out: unbound EC50
Outline: (§3)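 Field isolates came from patients at malaria clinics in Timika, Papua, Indonesia, and were tested in a 48 h schizont maturation assay adapted from the WHO microtest at 2% hematocrit. P. falciparum was run in RPMI 1640 with 10% AB+ human serum. P. vivax was run in McCoy's 5A with 20% AB+ human serum.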

[9] = incubation in cryopreserved hepatocytes; type: in vitro ADME, human; conditions: 10 μM over 120 minutes
Outline: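 Human cryopreserved hepatocytes at 1 × 10^6 cells/mL were incubated with test compound at 10 μM. Metabolites were assigned by accurate mass measurement.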

P. falciparum DHODH = P. falciparum DHODH (Plasmodium falciparum, UniProt Q08210); test: DHODH inhibition, DCIP-based spectrophotometric steady-state assay; type: biochemical
[10] = test system: P. falciparum Dd2 isolates selected for resistance to DSM265; test: activity on DSM265-selected resistant lines; type: cell-based; conditions: G181C PfDHODH mutant line and 3-fold DHODH gene amplification line
[11] = stability in plasma and blood; type: in vitro ADME; conditions: plasma 37°C over 5 h; blood over 4 h
[12] = solubility by equilibration in physiologically-relevant media; type: physicochemical
Mouse DHODH = Mouse DHODH (Mus musculus, UniProt O35435); test: DHODH inhibition, DCIP-based assay; type: biochemical
Human DHODH = Human DHODH (Homo sapiens, UniProt Q02127); test: DHODH inhibition, DCIP-based assay; type: biochemical
Minipig DHODH = Minipig DHODH (Sus scrofa, UniProt F1S3B0); test: DHODH inhibition, DCIP-based assay; type: biochemical
hERG channel = hERG channel (Homo sapiens, UniProt Q12809); test: hERG channel patch clamp; type: cell-based; conditions: for IC50: hERG IC50, partial dose response curve
Outline: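 hERG current measured by IonWorks automated patch-clamp electrophysiology at a contract lab. Top concentration tested was 33 μM.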

P. vivax field isolates = test: ex vivo 48 h schizont maturation assay; type: cell-based
Outline: as §3

Ames tester strains = test: GLP Ames 5 strain test; conditions: with and without metabolic activation
[13] = metabolic stability in liver microsomes; type: in vitro ADME; conditions: dog
[14] = test system: P. cynomolgi large and small forms; test: P. cynomolgi liver stage assay in primary rhesus monkey hepatocytes; type: cell-based; conditions: concentrations at or below 10 μM; human serum-based media
[15] = test system: D10w/yDHODH P. falciparum cell line; test: growth inhibition of transgenic P. falciparum expressing yeast DHODH; type: cell-based
Outline: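 D10 parasites transfected with yeast DHODH were grown in human erythrocytes in RPMI 1640 with 0.5% Albumax II. EC50 came from a 72 h dose–response growth assay read by SYBR Green DNA fluorescence.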

P. falciparum 3D7 = test: whole cell P. falciparum 3D7 blood stage 72 h assay, albumax media; type: cell-based; conditions: for EC50: Plasmodium falciparum, 3D7, 72 h
[16] = pharmacokinetics after IV and oral dosing; type: in vivo, mice
Outline: as §2

Sequence of hERG channel (Q12809 whole entry): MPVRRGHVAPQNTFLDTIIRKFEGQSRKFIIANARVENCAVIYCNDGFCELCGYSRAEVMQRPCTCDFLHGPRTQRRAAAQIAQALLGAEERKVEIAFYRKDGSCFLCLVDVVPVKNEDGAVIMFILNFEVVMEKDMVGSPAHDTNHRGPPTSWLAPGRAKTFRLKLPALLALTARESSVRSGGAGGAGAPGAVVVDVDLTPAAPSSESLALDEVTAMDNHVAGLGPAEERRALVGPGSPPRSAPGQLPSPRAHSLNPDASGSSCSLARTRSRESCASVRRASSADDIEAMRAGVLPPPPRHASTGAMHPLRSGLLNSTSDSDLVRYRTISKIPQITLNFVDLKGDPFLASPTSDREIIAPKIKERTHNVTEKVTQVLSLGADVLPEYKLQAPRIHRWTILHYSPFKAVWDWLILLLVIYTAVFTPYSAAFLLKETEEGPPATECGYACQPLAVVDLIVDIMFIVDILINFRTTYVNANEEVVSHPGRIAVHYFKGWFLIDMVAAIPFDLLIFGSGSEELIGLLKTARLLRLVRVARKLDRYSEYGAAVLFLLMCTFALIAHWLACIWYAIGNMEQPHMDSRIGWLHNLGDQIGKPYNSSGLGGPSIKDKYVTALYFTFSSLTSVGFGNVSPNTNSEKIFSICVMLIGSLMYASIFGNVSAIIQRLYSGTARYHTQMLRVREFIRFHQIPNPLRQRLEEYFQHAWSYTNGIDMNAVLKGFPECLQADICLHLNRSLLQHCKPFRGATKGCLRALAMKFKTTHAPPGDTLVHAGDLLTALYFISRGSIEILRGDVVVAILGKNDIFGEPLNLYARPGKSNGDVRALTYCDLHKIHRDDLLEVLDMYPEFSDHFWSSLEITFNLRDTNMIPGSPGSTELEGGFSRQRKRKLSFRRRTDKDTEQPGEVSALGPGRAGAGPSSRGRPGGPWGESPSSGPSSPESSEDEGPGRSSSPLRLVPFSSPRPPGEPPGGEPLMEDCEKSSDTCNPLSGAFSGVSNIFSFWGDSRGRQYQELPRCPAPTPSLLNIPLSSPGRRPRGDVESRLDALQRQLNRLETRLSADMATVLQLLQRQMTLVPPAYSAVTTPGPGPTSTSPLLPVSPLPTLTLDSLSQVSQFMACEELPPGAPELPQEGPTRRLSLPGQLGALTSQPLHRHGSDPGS
Sequence of Rat DHODH (Q63707 whole entry): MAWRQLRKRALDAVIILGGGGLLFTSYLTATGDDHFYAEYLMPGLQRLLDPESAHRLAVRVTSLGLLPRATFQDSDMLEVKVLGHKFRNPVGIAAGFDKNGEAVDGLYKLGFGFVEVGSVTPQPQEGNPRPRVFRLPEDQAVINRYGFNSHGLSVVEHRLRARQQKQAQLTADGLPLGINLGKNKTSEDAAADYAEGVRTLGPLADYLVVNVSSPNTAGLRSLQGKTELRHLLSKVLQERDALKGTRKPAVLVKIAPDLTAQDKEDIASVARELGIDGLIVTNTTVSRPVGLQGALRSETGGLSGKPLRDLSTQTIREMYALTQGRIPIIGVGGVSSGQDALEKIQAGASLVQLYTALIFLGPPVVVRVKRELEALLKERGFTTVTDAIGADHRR
Sequence of P. vivax DHODH (A5K1N1 160-572): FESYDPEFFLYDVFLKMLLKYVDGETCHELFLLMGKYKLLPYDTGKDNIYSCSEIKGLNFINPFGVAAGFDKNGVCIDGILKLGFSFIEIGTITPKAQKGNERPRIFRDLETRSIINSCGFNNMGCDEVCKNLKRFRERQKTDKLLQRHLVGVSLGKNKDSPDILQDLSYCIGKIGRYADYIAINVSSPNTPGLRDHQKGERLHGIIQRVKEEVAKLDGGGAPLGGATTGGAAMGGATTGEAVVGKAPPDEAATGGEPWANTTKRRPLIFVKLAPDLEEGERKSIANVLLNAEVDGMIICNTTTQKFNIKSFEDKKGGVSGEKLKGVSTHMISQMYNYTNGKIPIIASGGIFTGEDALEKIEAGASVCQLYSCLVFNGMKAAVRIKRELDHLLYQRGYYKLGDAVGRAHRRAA
Sequence of P. berghei DHODH (PbDHODH) (A0A509AEH5 132-517): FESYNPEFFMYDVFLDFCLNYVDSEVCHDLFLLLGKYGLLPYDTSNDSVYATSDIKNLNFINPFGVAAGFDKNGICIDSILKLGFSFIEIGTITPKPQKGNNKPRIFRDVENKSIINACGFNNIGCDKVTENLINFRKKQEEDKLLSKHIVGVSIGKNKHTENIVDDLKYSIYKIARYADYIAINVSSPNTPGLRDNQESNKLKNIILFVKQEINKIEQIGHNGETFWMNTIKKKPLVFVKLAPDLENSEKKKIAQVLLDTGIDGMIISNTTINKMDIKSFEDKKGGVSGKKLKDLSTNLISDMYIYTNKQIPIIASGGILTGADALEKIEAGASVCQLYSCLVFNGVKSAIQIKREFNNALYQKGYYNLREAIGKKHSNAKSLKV
Sequence of Dog DHODH (A0A8I3MWX2 1-406): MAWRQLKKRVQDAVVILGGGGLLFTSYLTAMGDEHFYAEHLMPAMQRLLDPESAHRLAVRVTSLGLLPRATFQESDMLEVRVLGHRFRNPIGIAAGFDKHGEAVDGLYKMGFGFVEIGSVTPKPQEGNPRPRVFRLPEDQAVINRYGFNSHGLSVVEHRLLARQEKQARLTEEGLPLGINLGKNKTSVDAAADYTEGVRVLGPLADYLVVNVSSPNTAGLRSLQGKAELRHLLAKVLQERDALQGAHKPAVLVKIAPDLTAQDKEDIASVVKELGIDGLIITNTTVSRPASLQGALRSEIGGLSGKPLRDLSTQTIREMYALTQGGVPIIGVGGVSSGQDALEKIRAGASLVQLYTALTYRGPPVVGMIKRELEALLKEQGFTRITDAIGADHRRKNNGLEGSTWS
Sequence of Mouse DHODH (O35435 whole entry): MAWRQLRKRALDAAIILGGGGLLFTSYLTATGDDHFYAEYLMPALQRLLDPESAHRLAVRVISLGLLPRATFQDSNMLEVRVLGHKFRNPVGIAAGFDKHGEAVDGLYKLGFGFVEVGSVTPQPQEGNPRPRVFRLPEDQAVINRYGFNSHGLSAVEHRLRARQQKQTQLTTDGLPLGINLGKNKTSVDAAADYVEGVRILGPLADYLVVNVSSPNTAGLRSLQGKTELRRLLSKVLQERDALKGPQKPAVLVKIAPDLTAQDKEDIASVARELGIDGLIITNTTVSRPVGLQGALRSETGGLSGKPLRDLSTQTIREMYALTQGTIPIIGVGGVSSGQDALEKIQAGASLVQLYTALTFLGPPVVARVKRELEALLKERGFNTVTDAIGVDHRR
Sequence of CYP2C9 (P11712 whole entry, canonical isoform): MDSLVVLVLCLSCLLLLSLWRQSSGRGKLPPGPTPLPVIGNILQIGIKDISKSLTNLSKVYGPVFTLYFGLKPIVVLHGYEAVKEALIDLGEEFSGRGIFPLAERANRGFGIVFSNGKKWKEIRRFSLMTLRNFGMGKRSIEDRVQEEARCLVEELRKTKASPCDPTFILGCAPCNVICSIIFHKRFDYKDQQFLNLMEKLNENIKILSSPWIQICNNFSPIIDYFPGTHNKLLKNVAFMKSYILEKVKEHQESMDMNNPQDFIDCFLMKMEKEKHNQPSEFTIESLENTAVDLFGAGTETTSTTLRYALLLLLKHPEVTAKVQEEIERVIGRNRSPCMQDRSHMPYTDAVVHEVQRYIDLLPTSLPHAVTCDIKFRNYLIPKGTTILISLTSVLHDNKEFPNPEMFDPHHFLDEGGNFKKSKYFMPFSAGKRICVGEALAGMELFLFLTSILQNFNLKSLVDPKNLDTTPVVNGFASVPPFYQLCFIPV
Sequence of Human DHODH (Q02127 whole entry): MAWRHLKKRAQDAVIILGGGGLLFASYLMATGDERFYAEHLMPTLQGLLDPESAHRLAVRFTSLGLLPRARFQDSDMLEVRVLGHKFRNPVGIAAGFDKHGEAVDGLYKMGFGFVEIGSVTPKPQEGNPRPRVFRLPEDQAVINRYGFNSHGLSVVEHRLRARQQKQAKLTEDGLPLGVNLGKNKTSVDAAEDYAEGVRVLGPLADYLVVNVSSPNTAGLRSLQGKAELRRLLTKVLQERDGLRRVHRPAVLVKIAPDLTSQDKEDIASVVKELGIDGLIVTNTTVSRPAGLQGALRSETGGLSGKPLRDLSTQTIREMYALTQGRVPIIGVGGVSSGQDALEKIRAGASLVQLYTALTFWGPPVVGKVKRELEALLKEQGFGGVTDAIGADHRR
Sequence of Minipig DHODH (F1S3B0 1-395): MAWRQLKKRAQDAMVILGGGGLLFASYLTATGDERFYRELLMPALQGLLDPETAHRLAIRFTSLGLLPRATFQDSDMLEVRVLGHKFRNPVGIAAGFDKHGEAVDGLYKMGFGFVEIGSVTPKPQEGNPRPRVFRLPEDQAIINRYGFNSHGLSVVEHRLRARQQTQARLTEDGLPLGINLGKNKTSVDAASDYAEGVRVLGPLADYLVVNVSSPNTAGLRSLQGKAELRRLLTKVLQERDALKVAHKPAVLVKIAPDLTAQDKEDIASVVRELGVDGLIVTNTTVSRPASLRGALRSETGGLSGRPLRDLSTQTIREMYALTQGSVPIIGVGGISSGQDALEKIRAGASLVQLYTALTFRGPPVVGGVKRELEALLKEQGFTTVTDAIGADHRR
Sequence of P. falciparum DHODH (Q08210 158-569 limits assumed): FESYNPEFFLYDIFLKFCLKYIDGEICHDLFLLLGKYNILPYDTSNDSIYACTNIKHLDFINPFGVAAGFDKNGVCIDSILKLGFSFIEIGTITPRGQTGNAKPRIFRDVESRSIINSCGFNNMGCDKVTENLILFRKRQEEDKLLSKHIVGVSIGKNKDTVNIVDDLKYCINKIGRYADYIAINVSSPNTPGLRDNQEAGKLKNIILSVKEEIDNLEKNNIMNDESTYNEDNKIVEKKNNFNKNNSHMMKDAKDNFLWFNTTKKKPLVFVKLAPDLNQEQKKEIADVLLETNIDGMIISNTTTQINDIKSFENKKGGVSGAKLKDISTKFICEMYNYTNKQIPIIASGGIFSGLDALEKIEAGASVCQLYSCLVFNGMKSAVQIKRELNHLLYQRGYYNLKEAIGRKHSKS

With Cc1cc(Nc2ccc(C(F)(F)F)nc2)n2nc(C(C)(F)F)nc2n1 [DSM421, 2-(1,1-Difluoroethyl)-5-methyl-N-(6-(trifluoromethyl)pyridin-3-yl)-[1,2,4]triazolo[1,5-a]pyrimidin-7-amine] the IC50 [1] was 5 µM, the “fold less active against PbDHODH than PfDHODH” value [1] was 100 fold and the logD (physchem; pH 7.4, measured Log D7.4, text (Table S6)) was 2.36. For the same compound, the “measured Log D7.4” value (physchem; text (Table S6)) was 2.4, the inhibition at 20 µM (CYP2C9) was 22% and the half-life ([2]; rat, plasma) was roughly 5 h. For the same compound, the Vd ([2]; rat, plasma, iv, 2 mg/kg) was 0.8 L/kg, the clearance ([2]; rat, plasma, iv, 2 mg/kg) was 2.4 mL/min/kg and the Tmax ([2]; rat, plasma, po) was 1.8 to 7.5 h. For the same compound, the bioavailability ([2]; rat, plasma, po, 4.3 mg/kg) was roughly 80%, the “fold increase of plasma AUC” value ([2]; rats, oral 4.3 to 53.7 mg/kg, for a 12-fold increase in dose) was 31 fold and the half-life [3] was 15 to 18 h. For the same compound, the CLint scaled ([3]; intravenous) was 4.5 mL/min/kg, the Vd ([3]; iv) was 0.8 L/kg and the clearance ([3]; iv) was 0.5 mL/min/kg. For the same compound, the Tmax ([3]; po) was 4 h, the bioavailability ([3]; po) was roughly 100% and the IC50 (P. vivax DHODH) was 0.094 µM. The “fold lower activity (higher IC50) on P. vivax DHODH than PfDHODH” value (P. vivax DHODH) was 2 fold, the IC50 (Rabbit DHODH) was greater than 100 µM and the “activity on Na_V1.5 channel” value (Na_V1.5 channel) was “no activity”. For the same compound, the “lag time before killing began” value ([4]; 10xEC50) was 48 h, the EC50 ([4]; read-out: EC50, 48 h growth assay (PRR)) was 0.043 µM and the EC50 ([4]; read-out: unbound EC50) was 0.022 µM. For the same compound, the solubility kinetic [5] was greater than 100 µg/mL, the IC50 (Rat DHODH) was 22 µM and the “fold reduction of inhibitory activity in comparison to DSM265” value (shortened to “fold reduction of inhibitory activity”) (Rat DHODH; rodent (rat) enzyme) was 10 fold. For the same compound, the IC50 (Dog DHODH) was 35 µM, the “fold reduction of inhibitory activity” value (Dog DHODH; dog enzyme) was 2.2 fold and the IC50 [6] was greater than 20 µM. For the same compound, the microsomal CLint at 1 μM [7] was less than 7 µL/min/mg, the EC50 [8] was 0.023 µM and the “degradation in human hepatocyte incubations” value [9] was “minimal degradation”. For the same compound, the IC50 (P. falciparum DHODH) was 0.053 µM, the “cross resistance on DSM265-resistant Dd2 lines” value [10] was “shares cross resistance with DSM265” and the “stability in plasma and blood” value [11] was “stable”. For the same compound, the “fold more soluble than DSM265” value [12] was 6-80 fold, the IC50 (Mouse DHODH) was 18 µM and the “fold reduction of inhibitory activity” value (Mouse DHODH; rodent (mouse) enzyme) was 10 fold. For the same compound, the IC50 (Human DHODH) was greater than 100 µM, the IC50 (Minipig DHODH) was greater than 100 µM and the “concentration giving 20% hERG inhibition” value (hERG channel) was ~ 10 μM and 3.6 μg/mL. For the same compound, the IC50 (hERG channel) was 26.2 µM, the IC50 (hERG channel; maximum concentration 33 μM) was 26.2 µM and the “sensitivity of P. vivax versus P. falciparum field isolates” value (P. vivax field isolates) was “equivalent activity towards both species”. The “GLP Ames 5 strain test result” value (Ames tester strains) was “no obvious cytotoxicity in any tester strain at any tested dose level”, the microsomal CLint at 1 μM [13] was less than 7 µL/min/mg and the “radical cure activity, liver stage” value [14] was “did not show radical cure activity”. The “inhibition of D10w/yDHODH line” value [15] was “did not inhibit this line”, the EC50 ([15]; read-out: EC50 on D10 cells transfected with yeast DHODH) was greater than 10 µM and the “fold less potent than DSM265 against P. falciparum 3D7 parasites” value (P. falciparum 3D7) was 3 fold. For the same compound, the “fold lower intrinsic potency than DSM265 based on unbound concentrations” value (P. falciparum 3D7; 48 and 72 h in vitro assays) was 10 fold, the EC50 (P. falciparum 3D7; read-out: Pf3D7 EC50) was 0.014 µM and the EC50 (P. falciparum 3D7; read-out: unbound EC50) was 0.007 µM. The “fold increase of plasma AUC” value ([16]; mice, oral, for a 9-fold increase in dose) was 13 fold, the half-life ([16]; mouse, plasma) was roughly 2 h and the Vd ([16]; mouse, plasma, iv, 2 mg/kg) was 0.9 L/kg. It also gave a clearance ([16]; mouse, plasma, iv, 2 mg/kg) of 5.1 mL/min/kg, a Tmax ([16]; mouse, plasma, po) of 1 to 2 h and a bioavailability ([16]; mouse, plasma, po) greater than 100%.
